How the values were obtained:
Type in all cases: cell-based
[1] = biological target: P2Y purinoceptor 12 (Homo sapiens) (UniProt Q9H244); assay: Antagonist activity at P2Y12 receptor in human blood platelets assessed as inhibition of ADP-induced platelet aggregation at 10 uM compound preincubated with blood for 5 mins prior to ADP addition by electrode aggregometry assay; conditions: filed as antagonist
How it was run: (§1)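 Fresh hirudin-anticoagulated human whole blood from volunteers free of medication for seven days, tested within two hours of venepuncture. 300 μL blood mixed with 300 μL pre-warmed isotonic saline containing compound (0, 0.1, 1, 10 or 100 μM final) or vehicle (1% DMSO final). Incubated 5 min at 37 °C, then 20 μL 0.2 mM ADP added.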

[2] = biological target: P2Y purinoceptor 12 (Homo sapiens) (UniProt Q9H244); assay: Antagonist activity at P2Y12 receptor in human blood platelets assessed as inhibition of ADP-induced platelet aggregation at 1 uM compound preincubated with blood for 5 mins prior to ADP addition by electrode aggregometry assay; how it was run: as §1
[3] = biological target: P2Y purinoceptor 12 (Homo sapiens) (UniProt Q9H244); assay: Antagonist activity at P2Y12 receptor in human blood platelets assessed as inhibition of ADP-induced platelet aggregation at 0.1 uM compound preincubated with blood for 5 mins prior to ADP addition by electrode aggregometry assay; how it was run: as §1

Chain of P2Y purinoceptor 12 (Homo sapiens) (Q9H244 whole entry): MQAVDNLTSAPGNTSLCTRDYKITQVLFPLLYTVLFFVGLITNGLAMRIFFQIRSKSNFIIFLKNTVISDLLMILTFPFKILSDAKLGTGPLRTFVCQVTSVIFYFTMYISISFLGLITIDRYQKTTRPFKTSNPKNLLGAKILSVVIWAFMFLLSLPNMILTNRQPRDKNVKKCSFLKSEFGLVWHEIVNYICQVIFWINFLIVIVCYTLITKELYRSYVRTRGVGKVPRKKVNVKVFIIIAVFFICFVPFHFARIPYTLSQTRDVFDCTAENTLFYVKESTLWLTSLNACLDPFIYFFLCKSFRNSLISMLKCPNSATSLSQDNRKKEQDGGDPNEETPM

| SMILES | inhibition [1] | inhibition [2] | inhibition [3] |
| --- | --- | --- | --- |
| CCOC(=O)c1cc(NC(=O)c2cc(NC(=O)c3cc(NC(=O)c4c(-c5ccccc5)noc4C)cn3C)cn2C)cn1C | 61.8% | 38.2% | 37% |
| O=C(CCCCCCCC(=O)Nc1ccc2[nH]c3ccccc3c(=O)c2c1)Nc1ccc2[nH]c3ccccc3c(=O)c2c1 | 41.1% | 22.8% | 4.75% |
| O=C(CCC(=O)Nc1ccc2[nH]c3ccccc3c(=O)c2c1)Nc1ccc2[nH]c3ccccc3c(=O)c2c1 | 57.8% | 33.6% | 22.3% |

Source: ChEMBL document CHEMBL5230169, “QSAR, structure-based pharmacophore modelling and biological evaluation of novel platelet ADP receptor (P2Y12) antagonist” (RSC Med Chem, 2023)
